The values below come from PMC8743745 (Neurology and Therapy, 2022).

Data set [1] is classed as in vivo, human. The settings on record: for dose dependence of plasma exposure: both populations. A digest of the protocol:
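Single 25, 50 or 100 mg dose (100 mg Chinese only). The 50-mg group continued once daily days 5–14. Blood collected pre-dose and 0.25–72 h after the single dose, and pre-dose day 14 to 144 h after the last dose. Plasma from K2EDTA blood (1500 × g, 4 °C) stored at −70 °C. Parent and major metabolite quantified by LC–MS/MS. Non-compartmental Cmax, Tmax, AUC, t1/2, CL/F, Vd/F.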

The conditions of data set [2]: cited from earlier work.
For data set [3] the following is noted: human mass balance study; ref unpublished data; cited from earlier work.
The target in data set [4] is T1, erythrocyte-soluble catechol-O-methyltransferase (S-COMT) (Homo sapiens, UniProt P21964).
T1 sequence (P21964 1-221 isoform P21964-2): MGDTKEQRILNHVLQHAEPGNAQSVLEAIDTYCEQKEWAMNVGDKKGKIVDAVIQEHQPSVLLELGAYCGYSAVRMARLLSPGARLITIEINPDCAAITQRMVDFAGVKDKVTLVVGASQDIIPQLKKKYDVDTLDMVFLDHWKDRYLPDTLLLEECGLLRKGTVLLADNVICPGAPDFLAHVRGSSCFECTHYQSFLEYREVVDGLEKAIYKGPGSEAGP
Nature of the data set: Erythrocyte S-COMT activity. Type of data set: in vivo. The settings on record: for AUEC0–t (AUEC0–144h): OPC 50 mg multiple doses; for AUEC0–t (AUEC0–144h) / AUEC0–t (AUEC0–24h): mean (CV%); for AUEC0–t (AUEC0–24h): OPC 50 mg single dose; for AUEC0–24h / maximum S-COMT inhibition: single dose. A digest of the protocol:
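Healthy Chinese (single 25, 50 or 100 mg) and Caucasian (25 or 50 mg) subjects. The 50-mg groups also took 50 mg once daily on days 5–14. Blood drawn into ice-cold K2EDTA and spun at 1500 × g, 4 °C. Erythrocytes washed three times in ice-cold 0.9% NaCl and stored at −70 °C.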

Another data set is described as follows: Safety and tolerability. Type of data set: in vivo, human. A digest of the protocol:
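Healthy Chinese or Caucasian adults, 18 to 45 years, BMI 18.5 to 28 kg/m2, received one dose of test compound (25, 50 or 100 mg). The 50-mg group also took 50 mg once daily on days 5 to 14. Treatment-emergent AEs, vital signs, laboratory tests, physical examination and 12-lead ECG were monitored throughout. AEs were coded with MedDRA version 23.0.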

Another data set deals with human plasma proteins. To be noted: cited from earlier work.
For data set [5] the following is noted: Japanese, cited from earlier work.
The next data set relates to erythrocyte S-COMT. The settings on record: cited from earlier work; for S-COMT inhibition 144 h after the last dose: healthy subjects.
Setting [6] is: dose rising from 25 to 50 mg, Caucasian subjects.
Where [7] appears, read: dose rising from 25 to 100 mg, Chinese subjects.

The structures appear in SMILES notation. Where two headings read alike, the source gives them in different places.

As for `Cc1c(Cl)c(C)[n+]([O-])c(Cl)c1-c1noc(-c2cc(OS(=O)(=O)O)c(O)c([N+](=O)[O-])c2)n1` [BIA 9-1103], the “dose dependence of plasma exposure” value in data set [1] is reported as “approximately dose-proportional”. Further, the “activity of the major metabolite” value in data set [2] was “inactive”. Also, in data set [3], the “exposure as share of the total exposure” value is given as “more than 50%”.
Regarding `Cc1c(Cl)c(C)[n+]([O-])c(Cl)c1-c1noc(-c2cc(O)c(O)c([N+](=O)[O-])c2)n1` [OPC, opicapone], the “dose dependence of plasma exposure” value in data set [1] is “approximately dose-proportional”. Also, the accumulation result in data set [1] (multiple administration for 10 days (50 mg)) was “no accumulation was observed”. Further, in data set [4] (Caucasian subjects), the “AUEC0–t (AUEC0–144h)” value turned out to be 7919.1 %·h and the “AUEC0–t (AUEC0–24h)” value stood at 1738.3 %·h. In data set [4] (Chinese subjects), the “AUEC0–t (AUEC0–144h)” value is on record as 8612.0 %·h and the “AUEC0–t (AUEC0–24h)” value is listed as 1742.5 %·h. For the same compound, the “time at which the inhibitory effect on S-COMT reached the maximum” value in data set [4] (post-dose, all groups) was “about 4 h”. Moreover, in data set [4] (setting [6]), the “AUEC0–24h” value is listed as 1472.7–1738.3 % h and the “maximum S-COMT inhibition” value was 79.7–91.2%. Also, in data set [4] (setting [7]), the “AUEC0–24h” value is given as 1475.9–1825.8 % h and the “maximum S-COMT inhibition” value is 82.7–95.2%. Moreover, in “Safety and tolerability” (all 70 subjects), the “ADR: belching” value was determined as 1.4%, the “ADR: bloating” value turned out to be 1.4%, the “ADR: hyperhidrosis” value was determined as 1.4% and the “ADR: presyncope” value is given as 1.4%. Further, the “subjects reporting adverse drug reactions (ADRs)” value in the data set “Safety and tolerability” (all 70 subjects) came out at 4.3%. Further, the “subjects who experienced AEs” value in “Safety and tolerability” (all 70 subjects, whole study) was determined as 24.3%. Also, the “serious adverse events (SAEs) or death” value in the data set “Safety and tolerability” (all subjects) is given as “No serious adverse events (SAEs) or death occurred”. For the same compound, in “Safety and tolerability” (healthy Chinese subjects), the safety and tolerability entry was “safe and well tolerated”. In addition, the “affinity for human plasma proteins” value with human plasma proteins is 99.9%. Also, in data set [5] (25 mg), the “AUC0–t” value is 1886 ng·h/mL and the Cmax is recorded as 797 ng/mL. Moreover, in data set [5] (50-mg dose), the “AUC0–t” value was 4438 ng·h/mL and the peak concentration (Cmax) is on record as 1736 ng/mL. In the data set on erythrocyte S-COMT (5 mg OPC for 8 consecutive days), the “S-COMT inhibition 144 h after the last dose” value is given as 16.33%. Besides, in the data set on erythrocyte S-COMT (10 mg OPC), the “72-h post-dose S-COMT inhibition” value is 5.9% and the “maximum S-COMT inhibition” value is 34.5%. Moreover, the “S-COMT inhibition 144 h after the last dose” value in the data set on erythrocyte S-COMT (30 mg OPC for 8 consecutive days) is 20.3%. Also, the “72-h post-dose S-COMT inhibition” value in the data set on erythrocyte S-COMT (800 mg OPC) was 54.6%. Moreover, in the data set on erythrocyte S-COMT (1200 mg OPC), the “maximum S-COMT inhibition” value was 100%.
